Sampled rows, rich in hits. Any-hit rate of the full collection: about 1.7%.
APJ ag – agonists of human apelin receptor APJ, primary screen, CHO-K1 cells, PathHunter beta-arrestin, luminescence; P35414; actives 0.11% (n = 330,000); 0% DMSO wells, 100% apelin; activation, % at 20 µM;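 active = activation more than six SD over the plate average, tested at 20 µM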
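Material: CHO-K1 APJ beta-arrestin complementation cell line; Input: cell density 1000 per well; Incubation: compound stimulation 90 min at 25 °C, detection 60 min; Signal: luminescence from split beta-galactosidase complementation, Galacton Star/Emerald II substrate; Controls: DMSO-only wells as negative, 10 nM Apelin-13 as positive control.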
CCR6 antagonist – CCR6 receptor antagonists, primary screen, cell-based, CHO-K1, luminescence, beta-arrestin, uHTS | C-C chemokine receptor type 6 (Homo sapiens), P51684 | CHO-K1 CCR6 PathHunter beta-arrestin, CCL20-stimulated | inhibition, % at 20 µM | actives 0.49% (n = 340,000) | AID 493098, 2011;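 active = compounds whose inhibition of the agonist-driven luminescence signal at 20 µM reaches about 50%, limit read from the data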;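 also: cells stimulated with CCL20 at 14 nM final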
APJ antag – antagonists of human apelin receptor APJ, primary screen, CHO-K1 cells, beta-arrestin complementation, luminescence | actives 0.32% (n = 330,000) | inhibition, % at 20 µM;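 active = inhibition above about 40% at 20 µM, limit read from the data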;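 also: cells challenged with 10 nM apelin-13 agonist together with compound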
CXCR6 inh – CXCR6 receptor inhibitors, primary screen, cell-based, beta-arrestin, luminescence, CHO-K1 PathHunter, 1536-well; inhibition, % at 20 µM; actives 0.36% (n = 360,000); in the data active = inhibition above about 34%, passing the limit was not always enough;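 also: antagonist mode with CXCL16 agonist at 10 nM final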
Target sequence (O00574 whole entry, looked up): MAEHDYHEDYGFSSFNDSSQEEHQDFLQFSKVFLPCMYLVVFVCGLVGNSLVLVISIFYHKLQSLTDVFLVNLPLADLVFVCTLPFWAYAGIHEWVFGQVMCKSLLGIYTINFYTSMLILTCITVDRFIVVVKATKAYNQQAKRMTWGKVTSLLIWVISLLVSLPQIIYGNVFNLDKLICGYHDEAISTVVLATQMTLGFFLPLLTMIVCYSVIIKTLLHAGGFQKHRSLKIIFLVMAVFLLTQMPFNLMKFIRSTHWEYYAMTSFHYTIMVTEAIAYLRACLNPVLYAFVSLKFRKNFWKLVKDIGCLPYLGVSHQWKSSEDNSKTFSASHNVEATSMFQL
PfG6PD inh – PfG6PD enzyme inhibitors, primary screen, biochemical, fluorescence intensity, uHTS; glucose-6-phosphate dehydrogenase-6-phosphogluconolactonase (Plasmodium falciparum 3D7); PfGluPho enzyme, NADPH resazurin-diaphorase fluorescence; inhibition, % at 20 µM; actives 0.78% (n = 350,000);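 active = inhibition reaching at least a set limit at 20 µM in the primary screen, cut at about 59% in these data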
B2AR ag – beta2AR agonists driving receptor internalization, primary screen, cell-based, FAP fluorogen, flow cytometry; Beta-2 adrenergic receptor (Homo sapiens), P07550; Am2.2-beta2AR cells; response, % (no concentration beside the values); actives 0.43% (n = 340,000);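 active = response above a set limit, near 3 SD of response in nonfluorescent compounds, cut at about 42% in these data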
Beta2AR ag CP1 – beta2AR agonists via receptor internalization, confirmation, cell-based, FAP fluorogen, flow cytometry, single point, cherry pick 1; percent response (surface receptor), % at 10 µM; actives 25% (n = 1,100); Am2.2-beta2AR cells, FAP surface receptor; stronger effect = lower value; shares compounds with B2AR ag;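 active = surface receptor percent response at or below 58%, roughly 3 SD from nonfluorescent compounds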
FAP fluor counter – fluorescence artifact in beta-2AR agonist FAP counterscreen. shares compounds with B2AR ag. Am2.2 cells, FAP fluorogen flow cytometry; stronger effect = lower value. calls only at 10 µM. 1,100 tested, under 10 active;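 active = percent response below a set limit in fluorescence channel 1 and below 50% in channel 8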
Of the large screens only hits and unclear results are named; the others gave an inactive call (follow-up assays come after a bar, where shown).

COc1cc2c(cc1OC)C(c1ccc(-c3cc(Cl)ccc3Cl)o1)=NCC2	none | Beta2AR ag CP1 inactive | FAP fluor counter inactive
Cc1ccc(NC(=O)c2ncn(CCCNCCCc3ccccc3)n2)cc1C	B2AR ag 42.0 (no result: APJ ag, APJ antag) | Beta2AR ag CP1 inactive | FAP fluor counter inactive
CCOc1ccc2[nH]c(=O)c(CN(Cc3ccco3)Cc3nnnn3Cc3ccccc3)cc2c1	none
CCOc1cccc2sc(N(CCCN(C)C)C(=O)c3ccc(S(=O)(=O)N4CCc5ccccc5C4)cc3)nc12	none
CC(SC(=S)N(C)Cc1cccs1)C(=O)O (stereo unspecified)	none
CCOC(=O)C1CCN(C(=O)c2sc3ncn(CC(=O)N4CCCCC4)c(=O)c3c2C)CC1	none (no result: APJ ag, CCR6 antagonist, APJ antag, B2AR ag)
Cc1ccc(CN(C)c2nc(-c3cccnc3)nc3ccccc23)o1	B2AR ag 44.8 | Beta2AR ag CP1 inactive | FAP fluor counter inactive
CC1(C)CC(Cc2cccc(C(F)(F)F)c2)N(C(=O)OC(C)(C)C)C1 (stereo unspecified)	none (no result: APJ ag, CCR6 antagonist, APJ antag, B2AR ag) | Beta2AR ag CP1 inactive | FAP fluor counter inactive
NC(=S)N/N=C/c1ccccc1OC(=O)c1cc2ccccc2oc1=O	none | Beta2AR ag CP1 inactive | FAP fluor counter inactive
COc1ccc(NC(=O)C(Cl)=C(Cl)Cl)cn1	none
Cc1cc(C(=O)Nc2ccc(Cl)cc2)n(-c2ccccc2)n1	none
O=C(C[n+]1cccc(NC(=O)c2ccccc2)c1)c1ccc(NC(=O)c2ccccc2)cc1	B2AR ag 72.2 | Beta2AR ag CP1 47.1 | FAP fluor counter inactive
CCOC(=O)c1c(NC(=O)c2cccc(N3C(=O)CCC3=O)c2)sc2c1CCN(CC)C2	none
Fc1ccc(Nc2nc(-c3ccncc3)nc3ccccc23)cc1F	B2AR ag 50 | Beta2AR ag CP1 inactive | FAP fluor counter inactive
CCc1ccc(C(=O)Nc2ccc(S(=O)(=O)Nc3nc(C)cc(C)n3)cc2)o1	B2AR ag 54.0 | Beta2AR ag CP1 inactive | FAP fluor counter inactive
CCOc1cc(C(=S)N2CCOCC2)ccc1OS(=O)(=O)c1ccccc1[N+](=O)[O-]	none | Beta2AR ag CP1 inactive | FAP fluor counter inactive
CCNC(=O)CN(CCc1ccccc1)S(=O)(=O)c1ccc(OC)cc1	none
CC1=NOC(=O)/C1=C\c1ccc(-c2ccc(Br)cc2C(=O)O)o1	none
Cc1cc(C)n2c(Br)c(CSc3nc4ccccc4s3)nc2n1	B2AR ag 47.2 | Beta2AR ag CP1 inactive | FAP fluor counter inactive
COc1ccc(CN(C)Cc2c(O)ccc3cc(Br)ccc23)cc1OC	B2AR ag 43 | Beta2AR ag CP1 inactive | FAP fluor counter inactive
COc1ccc(CNCCC(c2ccccc2)c2ccc3c(c2)OCO3)cc1 (stereo unspecified)	none | Beta2AR ag CP1 inactive | FAP fluor counter inactive
CC(Sc1nnnn1C)C(=O)Nc1ncc(Cl)cc1Cl (stereo unspecified)	none
COc1ccc(N(C(=O)c2snc(C(N)=O)c2N)C(C(=O)NC2CCCC2)c2ccco2)c(OC)c1 (stereo unspecified)	B2AR ag 70.0 | Beta2AR ag CP1 inactive | FAP fluor counter inactive
O=c1[nH]c(=S)[nH]cc1Oc1ccc(Cl)cc1	none (no result: APJ ag, APJ antag)
COc1ccc(/C=N/Nc2cc(C)nc3ccccc23)cc1	none
COc1cc(NS(=O)(=O)c2cc(NC(C)=O)ccc2OC)c(OC)cc1NC(=O)c1ccccc1	none (no result: APJ ag, APJ antag)
CCOc1cccc(C(=O)Nc2ccc3oc(-c4cccnc4)nc3c2)c1	none | Beta2AR ag CP1 inactive | FAP fluor counter inactive
Cc1ccc(CNC(=O)c2ccc(NC(=O)C3=CSCCO3)cc2)cc1	none
CCOC(=O)c1c(C)[nH]c(C)c1C(=O)COC(=O)c1ccc(S(=O)(=O)N(CC)CC)cc1	none
CCn1cc(C(=O)NCCC(=O)NC(C)C)c(=O)c2cc3c(cc21)OCO3	none
